From ChEMBL document CHEMBL4251576, “Synthesis and biological evaluation of curcumin inspired imidazo[1,2-a]pyridine analogues as tubulin polymerization inhibitors” (Eur J Med Chem, 2018)
The source made the active and inactive calls. The calls are words filed in the database; no cut-off is given here.

Experiments:
[1] = system: HeLa; assay: Cytotoxicity against human HeLa cells assessed as inhibition of cell viability after 48 hrs by MTT assay; assay type: functional, cell-based
Outline: (§1)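 Cells were seeded at 2.5‒5 x 10^3 per well in DMEM or RPMI with 10% FBS and grown 24 h at 37 °C under CO2. Compounds diluted in medium were added alongside vehicle control for 48 h. MTT (0.5 mg/mL) was added for 4 h, formazan dissolved in DMSO and absorbance read at 570 nm. IC50 is the concentration giving 50% loss of viability; mean ± SD of three experiments, each in triplicate.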

[2] = system: NCI-H460; assay: Cytotoxicity against human NCI-H460 cells assessed as inhibition of cell viability after 48 hrs by MTT assay; assay type: functional, cell-based; conditions: NCI-H460, 48 h; outline: as §1
[3] = system: RWPE-1; assay: Cytotoxicity against human RWPE1 cells assessed as inhibition of cell viability after 48 hrs by MTT assay; assay type: cell-based; conditions: RWPE-1, 48 h; outline: as §1
[4] = system: PC-3; assay: Potency index, ratio of curcumin IC50 to test compound IC50 for human PC3 cells; assay type: functional
[5] = (§2) Inhibition of tubulin polymerization in porcine brain at 10 uM after 60 mins by fluorescence assay; design: species or system Sus scrofa
Outline: (§3)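 Cell-free kit assay using porcine brain tubulin (2 mg/mL) in 80 mM PIPES pH 6.9 with 2.0 mM MgCl2, 0.5 mM EGTA, 1.0 mM GTP and glycerol; compound at 10 µM final, nocodazole as positive control. Polymerization tracked over time as fluorescence of a reporter incorporated into microtubules (ex 360 nm, em 440 nm), with inhibition relative to control.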

[6] = species on record: Sus scrofa; assay: as §2; outline: as §3
[7] = system: PC-3; assay: Cell cycle arrest in human PC3 cells assessed as accumulation at subG1 phase at 1 uM after 24 hrs by propidium iodide staining-based flow cytometric method (reference value: 0.38%); assay type: functional
[8] = system: PC-3; assay: Cell cycle arrest in human PC3 cells assessed as accumulation at G0/G1 phase at 1 uM after 24 hrs by propidium iodide staining-based flow cytometric method (reference value: 58.41%); assay type: functional
[9] = system: PC-3; assay: Cell cycle arrest in human PC3 cells assessed as accumulation at G2/M phase at 1 uM after 24 hrs by propidium iodide staining-based flow cytometric method (reference value: 33.13%); assay type: functional
[10] = system: PC-3; assay: Induction of apoptosis in human PC3 cells assessed as apoptotic body formation at 1 uM after 48 hrs by acridine orange/ethidium bromide staining-based fluorescence inverted microscopic method; assay type: functional, cell-based
Outline: (§4)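 PC-3 cells (25000/well) grown 24 h, then exposed 48 h to 0.5, 1 or 2 µM with DMSO control. After PBS wash, stained with acridine orange and ethidium bromide (10 µg/mL each) and imaged at once by fluorescence inverted microscopy (ex 488 nm, em 530 nm, 200x).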

[11] = system: PC-3; assay: Induction of apoptosis in human PC3 cells assessed as appearance of horse-shoe shaped nuclei at 2 uM after 48 hrs by acridine orange/ethidium bromide staining-based fluorescence inverted microscopic method; assay type: functional, cell-based; outline: as §4
[12] = system: PC-3; assay: Induction of mitochondrial membrane depolarization in human PC3 cells at 2 uM after 24 hrs by JC1 staining-based flow cytometric method (reference value: 11.9%); assay type: functional

Question: What does the source list for COc1cc(OC)c(/C=C/C(=O)/C=C/c2nc3ccccn3c2-c2ccc(F)c(F)c2)c(OC)c1?
Answer: IC50 [1]: 2.53 µM; IC50 [2]: 2.63 µM; IC50 [3]: 4.23 µM; Ratio IC50 [4]: 8.9; IC50 [5]: 8.44 µM; inhibition [6]: Dose-dependent effect; Activity [7]: 0.57%; Activity [8]: 44.87%; Activity [9]: 44.65%; Activity [10]: Active; Activity [11]: Active; Activity [12]: 23.67%
